Laboratory results reported in ChEMBL document CHEMBL5712088, “Pharmacological inhibition of G9a/GLP restores cognition and reduces oxidative stress, neuroinflammation and β-Amyloid plaques in an early-onset Alzheimer's disease mouse model” (2019).
The source made the active and inactive calls. The rule behind the calls is not given here.

Assays:
[1] = test system: Mus musculus; test: Anti-neuro inflammatory activity in 5XFAD mouse assessed as reduction in Il-6 mRNA expression at 5 mg/kg/day, po for 4 weeks by RT-PCR analysis; type: functional, organism-based
Summary of the method: (§1)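 Male 5XFAD mice, 8 months old, given 5 mg/kg/day in drinking water with 1,8% 2-hydroxypropyl-β-cyclodextrin for 4 weeks. Hippocampus collected one day after behavioural testing. Trizol RNA, 2 μg reverse-transcribed, TaqMan qPCR with 18 ng cDNA per reaction. ΔΔCt normalized to housekeeping gene. n = 4-6 (Hmox1: 3-6) per group. One-way ANOVA with Dunnett.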

[2] = test system: Mus musculus; test: Neuroprotective activity in 5XFAD mouse assessed as increase in postsynaptic density protein 95 level at 5 mg/kg/day, po for 4 weeks by Western blot analysis; type: functional, organism-based
Summary of the method: (§2)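 Hippocampal lysates, with protease and phosphatase inhibitors, from 8-month-old male 5XFAD mice after 4 weeks at 5 mg/kg/day in drinking water. 15 μg protein resolved on 8-12% SDS-PAGE and blotted to PVDF. Blocked 1 h, primary antibody overnight at 4°C, HRP secondary, ECL detection. Values expressed as % of Wt control. n = 4 per group.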

[3] = test system: Mus musculus; test: Neuroprotective activity in 5XFAD mouse assessed as Vgf gene expression at 5 mg/kg/day, po for 4 weeks by RT-PCR analysis; type: functional, organism-based; summary of the method: as §1
[4] = test system: Mus musculus; test: Anti-neuro inflammatory activity in 5XFAD mouse assessed as Cxcl10 mRNA expression at 5 mg/kg/day, po for 4 weeks by RT-PCR analysis; type: functional, organism-based; summary of the method: as §1
[5] = test system: Mus musculus; test: Neuroprotective activity in 5XFAD mouse assessed as distance in zone-center at 5 mg/kg/day, po for 4 weeks by open field test (reference value: 87.64+/-8.21 cm); type: functional
[6] = test system: Mus musculus; test: Neuroprotective activity in 5XFAD mouse assessed as reduction in GFAP protein level by measuring fluorescence intensity at 5 mg/kg/day, po for 4 weeks by immunostaining analysis; type: functional, organism-based
[7] = test system: Mus musculus; test: Antialzheimer activity in 5XFAD mouse model assessed as increase in 5-hmC global level in DNA at 5 mg/kg/day, po for 4 weeks
[8] = test system: Mus musculus; test: Neuroprotective activity in 5XFAD mouse assessed as restoration of locomotor activity at 5 mg/kg/day, po for 4 weeks by open field test (reference value: 1672.36+/-68.84 cm); type: functional
[9] = test system: Mus musculus; test: Neuroprotective activity in 5XFAD mouse assessed as increase in BDNF protein level at 5 mg/kg/day, po for 4 weeks by Western blot analysis; type: functional, organism-based; summary of the method: as §2
[10] = test system: Mus musculus; test: Antialzheimer activity in 5XFAD mouse model assessed as reduction of 5-mC global level in DNA at 5 mg/kg/day, po for 4 weeks; type: functional, organism-based
Summary of the method: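 8-month-old male 5XFAD mice dosed 5 mg/kg/day via drinking water (1,8% hydroxypropyl-β-cyclodextrin vehicle), 4 weeks. Hippocampal DNA assayed for global 5-mC or 5-hmC by antibody-based ELISA-like colorimetric kit, absorbance 450 nm. Quantified against a standard curve of five control DNA dilutions (0.5–10 ng). n = 4 per group.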

[11] = test system: Mus musculus; test: Neuroprotective activity in 5XFAD mouse assessed as increase in synaptophysin protein level at 5 mg/kg/day, po for 4 weeks by Western blot analysis; type: functional, organism-based; summary of the method: as §2
[12] = test system: Mus musculus; test: Anti-neuro inflammatory activity in 5XFAD mouse assessed as reduction in TNF-alpha mRNA expression at 5 mg/kg/day, po for 4 weeks by RT-PCR analysis; type: functional, organism-based; summary of the method: as §1
[13] = test system: Mus musculus; test: Neuroprotective activity in 5XFAD mouse assessed as increase in Hmox1 gene expression level at 5 mg/kg/day, po for 4 weeks by RT-PCR analysis; type: functional, organism-based; summary of the method: as §1
[14] = test system: Mus musculus; test: Neuroprotective activity in 5XFAD mouse assessed as distance in zone-periphery at 5 mg/kg/day, po for 4 weeks by open field test (reference value: 1450.05+/-133.56 cm); type: functional
[15] = test system: Mus musculus; test: Antioxidant activity in 5XFAD mouse hippocampus assessed as decrease in ROS level at 5 mg/kg/day, po for 4 weeks; type: functional, organism-based
Summary of the method: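 Hippocampal homogenates from 8-month-old male 5XFAD mice after 4 weeks of 5 mg/kg/day in drinking water (cyclodextrin vehicle). H2O2 concentration measured with a hydrogen peroxide assay kit as an oxidative stress index. n = 3 per group, mean ± SEM.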

[16] = test system: Mus musculus; test: Neuroprotective activity in 5XFAD mouse assessed as no change in IBA1 protein level at 5 mg/kg/day, po for 4 weeks by immunostaining analysis; type: functional, organism-based
[17] = test system: Mus musculus; test: Neuroprotective activity in 5XFAD mouse assessed as number of beta-amyloid plaques at 5 mg/kg/day, po for 4 weeks relative to control; type: functional
Summary of the method: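 Male 5XFAD mice, 8 months old, received 5 mg/kg/day in drinking water for 4 weeks. 30 μm brain sections rehydrated in PBS, then stained with 0.3% Thioflavin-S for 20 min at room temperature in the dark.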

[18] = test system: Mus musculus; test: Neuroprotective activity in cognitive impairment of 5XFAD mouse model assessed as increase in discrimination index at 5 mg/kg/day, po for 4 weeks by novel object location test; type: functional, organism-based
Summary of the method: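 Object location task in 8-month-old male 5XFAD mice after 4 weeks of 5 mg/kg/day in drinking water. Sessions video-recorded from above. Time sniffing the relocated object (TN) versus the object in the familiar location (TO) was scored. DI = (TN-TO)/(TN+TO).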

[19] = test system: Mus musculus; test: Neuroprotective activity in 5XFAD mouse assessed as urinations at 5 mg/kg/day, po for 4 weeks by open field test (reference value: 0); type: functional
[20] = test system: Mus musculus; test: Neuroprotective activity in 5XFAD mouse model assessed as reduced cognitive deficit in long term memory at 5 mg/kg/day, po for 4 weeks by novel object recognition test; type: functional, organism-based
Summary of the method: (§3)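 8-month-old male 5XFAD mice after 4 weeks of 5 mg/kg/day in drinking water. Two-arm 90° maze, habituated 10 min/day for 3 days. 10 min acquisition with two identical objects, then one object replaced after 2 h (short-term) or 24 h (long-term). DI = (TN−TO)/(TN+TO), exploration ≤2 cm. Objects counterbalanced.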

[21] = test system: Mus musculus; test: Neuroprotective activity in 5XFAD mouse assessed as increase in GPX1 protein level at 5 mg/kg/day, po for 4 weeks by Western blot analysis; type: functional, organism-based; summary of the method: as §2
[22] = test system: Mus musculus; test: Neuroprotective activity in 5XFAD mouse assessed as increase in SOD1 protein level at 5 mg/kg/day, po for 4 weeks by Western blot analysis; type: functional, organism-based; summary of the method: as §2
[23] = test system: Mus musculus; test: Neuroprotective activity in 5XFAD mouse assessed as reduction in H3K9me2 level at 5 mg/kg/day, po for 4 weeks by Western blot analysis; type: functional, organism-based; summary of the method: as §2
[24] = test system: Mus musculus; test: Neuroprotective activity in 5XFAD mouse assessed as Ngf gene expression at 5 mg/kg/day, po for 4 weeks by RT-PCR analysis; type: functional, organism-based; summary of the method: as §1
[25] = test system: Mus musculus; test: Neuroprotective activity in 5XFAD mouse assessed as defecations at 5 mg/kg/day, po for 4 weeks by open field test (reference value: 0.80+/-0.20 No_Unit); type: functional
[26] = test system: Mus musculus; test: Neuroprotective activity in 5XFAD mouse model assessed as reduced cognitive deficit in short term memory at 5 mg/kg/day, po for 4 weeks by novel object recognition test; type: functional, organism-based; summary of the method: as §3
[27] = test system: Mus musculus; test: Neuroprotective activity in 5XFAD mouse assessed as no change in Mcp1 mRNA expression at 5 mg/kg/day, po for 4 weeks by RT-PCR analysis; type: functional, organism-based; summary of the method: as §1
[28] = test system: Mus musculus; test: Neuroprotective activity in 5XFAD mouse assessed as increase in NRF2 protein level at 5 mg/kg/day, po for 4 weeks by Western blot analysis; type: functional, organism-based; summary of the method: as §2
[29] = test system: Mus musculus; test: Neuroprotective activity in 5XFAD mouse assessed as increase in grooming at 5 mg/kg/day, po for 4 weeks by open field test (reference value: 1.2+/-0.25); type: functional
[30] = test system: Mus musculus; test: Neuroprotective activity in 5XFAD mouse assessed as increase in vertical activity by measuring number of rearings at 5 mg/kg/day, po for 4 weeks by open field test (reference value: 9.9+/-0.66); type: functional

SMILES: COc1cc2c(NC3CCN(C(C)C)CC3)nc(N3CCC(F)(F)CC3)nc2cc1OCCCN1CCCC1
- Activity [1]: Active
- Activity [2]: Active
- Activity [3]: Active
- Activity [4]: inactive
- Activity [5]: 92.74 cm
- Activity [6]: Active
- Activity [7]: Active
- Activity [8]: 2030.46 cm
- Activity [9]: Active
- Activity [10]: Active
- Activity [11]: Active
- Activity [12]: Active
- Activity [13]: Active
- Activity [14]: 1623.83 cm
- Activity [15]: Active
- Activity [16]: inactive
- Activity [17]: 45%
- Activity [18]: Active
- Activity [19]: 0
- Activity [20]: Active
- Activity [21]: Active
- Activity [22]: Active
- Activity [23]: Active
- Activity [24]: Active
- Activity [25]: 0.86
- Activity [26]: Active
- Activity [27]: inactive
- Activity [28]: Active
- Activity [29]: 3.71
- Activity [30]: 14.29
